The test system of assay [1] is Enterococcus faecium. Put plainly: Antibacterial activity against vancomycin-resistant Enterococcus faecium isolate 243. The format is functional. In a few lines: (§1)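 Wild-type and clinical E. faecium isolates were grown in Enterococcosal broth. Overnight stationary-phase cultures were diluted 1:1000 into fresh medium and incubated with two-fold compound dilutions (seven concentrations) overnight at 37 °C in 96-well plates. The MIC was recorded as the […], and values were rounded.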

Assay [2] deals with Enterococcus faecium. The assay is described as follows: Antibacterial activity against vancomycin-sensitive Enterococcus faecium isolate 987.
The subject of assay [3] is Enterococcus faecium. The assay is described as follows: Antibacterial activity against vancomycin-resistant Enterococcus faecium isolate 449. The format is functional. The method, boiled down: as §1
Assay [4] deals with Enterococcus faecium. The assay is described as follows: Antibacterial activity against vancomycin-resistant Enterococcus faecium isolate 820. The format is functional. In a few lines: as §1
The test system of assay [5] is Staphylococcus aureus. The assay is described as follows: Antibacterial activity against vancomycin-sensitive Staphylococcus aureus ATCC 6538P. The format is functional.
Assay [6] concerns Staphylococcus aureus. Put plainly: Antibacterial activity against Staphylococcus aureus. The format is functional.
[7] abbreviates: Enterococcus faecium, isolate 243, read-out: MIC.
Where [8] appears, read: Staphylococcus aureus, ATCC 6538P, read-out: MIC.

In brackets after ≈: the same amount, converted by molar mass. Some results are limits rather than exact numbers.

Take `CN[C@H](CC(C)C)C(=O)N[C@H]1C(=O)N[C@@H](CC(N)=O)C(=O)N[C@H]2C(=O)N[C@H]3C(=O)N[C@H](C(=O)N[C@H](C(=O)O)c4cc(O)cc(O)c4-c4cc3ccc4O)[C@H](O)c3ccc(c(Cl)c3)Oc3cc2cc(c3O[C@@H]2O[C@H](CO)[C@@H](O)[C@H](O)[C@H]2O[C@H]2C[C@](C)(N)[C@H](O)[C@H](C)O2)Oc2ccc(cc2Cl)[C@H]1O` [VANCOMYCIN]: the minimal inhibitory concentration (MIC) in assay [1] (setting [7]) is 1 µM (≈ 1.45 µg/mL); in assay [2], less than 1 µM; in assay [3], 43 µM (≈ 62.3 µg/mL); in assay [4], more than 86 µM; in assay [5] (setting [8]), 1 µM (≈ 1.45 µg/mL).
As to `COC(=O)[C@@H](CCCCN)NC(=O)CCCOc1ccc2ccccc2c1-c1c(OCCCC(=O)N[C@H](CCCCN)C(=O)OC)ccc2ccccc12`, the minimum inhibitory concentration (MIC) in assay [5] (setting [8]) is more than 153 µM.
In turn, `C=CCOc1ccc2ccccc2c1-c1c(OCC(=O)N[C@H](CCCCN)C(=O)N[C@H](CCCNC(=N)N)C(=O)N[C@@H](CC=C)C(=O)OCc2ccccc2)ccc2ccccc12` gave an MIC in assay [6] of 2 µM (≈ 1.71 µg/mL).
Turning to `NCCCC[C@@H](NC(=O)CCCOc1ccc2ccccc2c1-c1c(OCCCC(=O)N[C@H](CCCCN)C(=O)OCc2ccccc2)ccc2ccccc12)C(=O)OCc1ccccc1`, the MIC in assay [1] (setting [7]) amounted to 129 µM (≈ 115 µg/mL); in assay [2], 129 µM (≈ 115 µg/mL); in assay [3], 65 µM (≈ 58.2 µg/mL); in assay [4], 65 µM (≈ 58.2 µg/mL); in assay [5] (setting [8]) it was 4 µM (≈ 3.58 µg/mL).
With `N=C(N)NCCC[C@@H](NC(=O)CCCOc1ccc2ccccc2c1-c1c(OCCCC(=O)N[C@H](CCCNC(=N)N)C(=O)NCc2ccccc2)ccc2ccccc12)C(=O)NCc1ccccc1`, the MIC in assay [1] (setting [7]) was 61 µM (≈ 57.9 µg/mL); in assay [2], 122 µM (≈ 116 µg/mL); in assay [3] it was 61 µM (≈ 57.9 µg/mL); in assay [4], 122 µM (≈ 116 µg/mL); in assay [5] (setting [8]), 2 µM (≈ 1.9 µg/mL).
On to `N=C(N)NCCCC[C@@H](NC(=O)CCCOc1ccc2ccccc2c1-c1c(OCCCC(=O)N[C@H](CCCCNC(=N)N)C(=O)OCc2cccc3ccccc23)ccc2ccccc12)C(=O)OCc1cccc2ccccc12`, for which the MIC in assay [1] (setting [7]) was more than 109 µM; in assay [2], more than 108 µM; in assay [3], 109 µM (≈ 118 µg/mL); in assay [4], 54 µM (≈ 58.3 µg/mL); in assay [5] (setting [8]) it was 7 µM (≈ 7.56 µg/mL).
Take `NCCCC[C@@H](NC(=O)CCCOc1ccc2ccccc2c1-c1c(OCCCC(=O)N[C@H](CCCCN)C(=O)OCc2ccccn2)ccc2ccccc12)C(=O)OCc1ccccn1`: the MIC is more than 129 µM in assay [1] (setting [7]); more than 129 µM in assay [2]; more than 129 µM in assay [3]; more than 129 µM in assay [4]; 129 µM (≈ 116 µg/mL) in assay [5] (setting [8]).
Turning to `Cl.Cl.N=C(N)NCCC[C@@H](NC(=O)CCCOc1ccc2ccccc2c1-c1c(OCCCC(=O)N[C@H](CCCNC(=N)N)C(=O)OCc2ccccc2)ccc2ccccc12)C(=O)OCc1ccccc1` (stereo in doubt; 22), the MIC in assay [1] is 31 µM; in assay [5], 4 µM.
Compound `C=CCc1cc2ccccc2c(-c2c(OC)c(CC(NC(C)=O)C(=O)N[C@H](CCCNC(=N)N)C(=O)N[C@@H](CC=C)C(=O)OC)cc3ccccc23)c1OC` (some centres undefined) showed a minimum inhibitory concentration (MIC) in assay [6] of 2 µM (≈ 1.5 µg/mL).
Compound `C=CCOc1ccc2ccccc2c1-c1c(OCCCC(=O)N[C@H](CCCNC(=N)N)C(=O)OCc2ccccc2)ccc2ccccc12` yielded an MIC in assay [6] of 5 µM (≈ 3.29 µg/mL).
In the case of `NCCCC[C@@H](NC(=O)CCCOc1ccc2ccccc2c1-c1c(OCCCC(=O)N[C@H](CCCCN)C(=O)OCc2cccc3ccccc23)ccc2ccccc12)C(=O)OCc1cccc2ccccc12`, the MIC in assay [1] (setting [7]) is more than 117 µM; in assay [2] it was 117 µM (≈ 116 µg/mL); in assay [3], 117 µM (≈ 116 µg/mL); in assay [4] it was 59 µM (≈ 58.7 µg/mL); in assay [5] (setting [8]), 7 µM (≈ 6.97 µg/mL).
For `COC(=O)[C@@H](CCCNC(=N)N)NC(=O)CCCOc1ccc2ccccc2c1-c1c(OCCCC(=O)N[C@H](CCCNC(=N)N)C(=O)OC)ccc2ccccc12`, the MIC was more than 143 µM in assay [3], more than 143 µM in assay [4] and 18 µM (≈ 14.4 µg/mL) in assay [5] (setting [8]).
For the compound `N=C(N)NCCC[C@@H](NC(=O)CCCOc1ccc2ccccc2c1-c1c(OCCCC(=O)N[C@H](CCCNC(=N)N)C(=O)OCc2ccccc2)ccc2ccccc12)C(=O)OCc1ccccc1` (stereo in doubt; 21), the MIC was 61 µM (≈ 58 µg/mL) in assay [1] (setting [7]); 31 µM (≈ 29.5 µg/mL) in assay [2]; 31 µM (≈ 29.5 µg/mL) in assay [3]; 31 µM (≈ 29.5 µg/mL) in assay [4]; 2 µM (≈ 1.9 µg/mL) in assay [5] (setting [8]).
Take `N=C(N)NCCCC[C@@H](NC(=O)CCCOc1ccc2ccccc2c1-c1c(OCCCC(=O)N[C@H](CCCCNC(=N)N)C(=O)OCc2ccccc2)ccc2ccccc12)C(=O)OCc1ccccc1`: the MIC in assay [1] (setting [7]) stood at 59 µM (≈ 57.8 µg/mL); in assay [2], 119 µM (≈ 117 µg/mL); in assay [3], 59 µM (≈ 57.8 µg/mL); in assay [4], 59 µM (≈ 57.8 µg/mL); in assay [5] (setting [8]), 4 µM (≈ 3.92 µg/mL).
On to `N=C(N)NCCC[C@@H](NC(=O)CCCOc1ccc2ccccc2c1-c1c(OCCCC(=O)N[C@H](CCCNC(=N)N)C(=O)OCc2ccccn2)ccc2ccccc12)C(=O)OCc1ccccn1`, for which the MIC is more than 122 µM in assay [1] (setting [7]); more than 122 µM in assay [2]; more than 122 µM in assay [3]; more than 122 µM in assay [4]; 15 µM (≈ 14.3 µg/mL) in assay [5] (setting [8]).

One may read the MIC as the lowest concentration that inhibits growth of the organism.

The values are drawn from ChEMBL document CHEMBL1817589, “Synthesis and antibacterial activity of C2-symmetric binaphthyl scaffolded amino acid derivatives” (2011).
